Key:
[1] = tested on: Bifidobacterium thermophilum; test: Antimicrobial activity against 90 mins oxgall-stressed Bifidobacterium thermophilum ATCC 25866 after 18 hrs; format: functional
Summary of the method: (§1)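 Cells pelleted from mid-log MRS culture and resuspended in MRS (initial pH 6.5) with 0.3% (wt/vol) oxgall for 90 min anaerobically at 37°C. They were then regrown in MRS pH 6.5 for 24 h (footnote: 18 h) anaerobically and tested for MIC by the same broth microdilution assay. Median of four repetitions.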

[2] = tested on: Bifidobacterium bifidum; test: Antimicrobial activity against 90 mins oxgall-stressed Bifidobacterium bifidum R0071 after 18 hrs; format: functional; summary of the method: as §1
[3] = tested on: Bifidobacterium bifidum; test: Antimicrobial activity against 60 min 1 M HCl-stressed Bifidobacterium bifidum R0071 after 18 hrs; format: functional
Summary of the method: (§2)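 Mid-log MRS culture pelleted and resuspended in MRS broth brought to pH 2.0 with 1 M HCl, held anaerobically at 37°C for 60 min, then subcultured in MRS (pH 6.5) for 24 h anaerobically before MIC testing by broth microdilution (as for unstressed cells). Table footnote gives 18 h anaerobic regrowth after the stress. MIC is the median of four repetitions.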

[4] = tested on: Bifidobacterium pseudolongum; test: Antimicrobial activity against 90 mins oxgall-stressed Bifidobacterium pseudolongum ATCC 25562 after 18 hrs; format: functional; summary of the method: as §1
[5] = Antimicrobial activity against Bifidobacterium infantis ATCC 15697; format: functional, Bifidobacterium longum subsp. infantis; conditions: Bifidobacterium longum
Summary of the method: (§3)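 Broth microdilution in MRS plus 0.05% L-cysteine-HCl. Mid-log culture adjusted to OD650 0.1, giving about 2.5 × 10^4 to 5.0 × 10^4 CFU/well, then added to twofold serial dilutions of agent. Plates incubated anaerobically at 37°C for 18 h and read at OD650. MIC is the lowest concentration matching the uninoculated blank OD, taken as the median of four repeats.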

[6] = tested on: Bifidobacterium bifidum; test: Antimicrobial activity against Bifidobacterium bifidum R0071; format: functional; summary of the method: as §3
[7] = tested on: Bifidobacterium bifidum; test: Antimicrobial activity against 90 mins hydrogen peroxide-stressed Bifidobacterium bifidum BB12 after 18 hrs; format: functional
Summary of the method: (§4)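 Stress applied for 90 min at 37°C under anaerobic conditions, using MRS (initial pH 6.5) containing H2O2 at each strain's own inhibitory concentration. The H2O2 level was set beforehand by microplate tolerance testing. Challenged cells were regrown in MRS for 24 h (footnote: 18 h) before MIC testing by broth microdilution. Median of four repetitions.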

[8] = tested on: Bifidobacterium animalis; test: Antimicrobial activity against 90 mins oxgall-stressed Bifidobacterium animalis ATCC 27536 after 18 hrs; format: functional; summary of the method: as §1
[9] = tested on: Bifidobacterium thermophilum; test: Antimicrobial activity against 90 mins hydrogen peroxide-stressed Bifidobacterium thermophilum ATCC 25866 after 18 hrs; format: functional; summary of the method: as §4
[10] = tested on: Bifidobacterium longum; test: Antimicrobial activity against 60 min 1 M HCl-stressed Bifidobacterium longum P/N 601377 after 18 hrs; format: functional; summary of the method: as §2
[11] = tested on: Bifidobacterium breve; test: Antimicrobial activity against 60 min 1 M HCl-stressed Bifidobacterium breve ATCC 15700 after 18 hrs; format: functional; summary of the method: as §2
[12] = tested on: Bifidobacterium breve; test: Antimicrobial activity against 90 mins oxgall-stressed Bifidobacterium breve ATCC 15700 after 18 hrs; format: functional; summary of the method: as §1
[13] = tested on: Bifidobacterium pseudolongum; test: Antimicrobial activity against 60 min 1 M HCl-stressed Bifidobacterium pseudolongum ATCC 25562 after 18 hrs; format: functional; summary of the method: as §2
[14] = tested on: Bifidobacterium longum; test: Antimicrobial activity against 90 mins hydrogen peroxide-stressed Bifidobacterium longum ATCC 15707 after 18 hrs; format: functional; summary of the method: as §4
[15] = tested on: Bifidobacterium longum; test: Antimicrobial activity against 90 mins oxgall-stressed Bifidobacterium longum ATCC 15707 after 18 hrs; format: functional; summary of the method: as §1
[16] = tested on: Bifidobacterium thermophilum; test: Antimicrobial activity against Bifidobacterium thermophilum ATCC 25866; format: functional; summary of the method: as §3
[17] = tested on: Bifidobacterium longum; test: Antimicrobial activity against 90 mins oxgall-stressed Bifidobacterium longum R0175 after 18 hrs; format: functional; summary of the method: as §1
[18] = Antimicrobial activity against 90 mins oxgall-stressed Bifidobacterium infantis ATCC 15697 after 18 hrs; format: functional, Bifidobacterium longum subsp. infantis; conditions: Bifidobacterium longum; summary of the method: as §1
[19] = tested on: Bifidobacterium pseudolongum; test: Antimicrobial activity against Bifidobacterium pseudolongum ATCC 25562; format: functional; summary of the method: as §3
[20] = tested on: Bifidobacterium animalis; test: Antimicrobial activity against Bifidobacterium animalis ATCC 27536; format: functional; summary of the method: as §3
[21] = tested on: Bifidobacterium breve; test: Antimicrobial activity against 90 mins hydrogen peroxide-stressed Bifidobacterium breve ATCC 15700 after 18 hrs; format: functional; summary of the method: as §4
[22] = tested on: Bifidobacterium bifidum; test: Antimicrobial activity against 90 mins oxgall-stressed Bifidobacterium bifidum BB12 after 18 hrs; format: functional; summary of the method: as §1
[23] = tested on: Bifidobacterium breve; test: Antimicrobial activity against 60 min 1 M HCl-stressed Bifidobacterium breve R0070 after 18 hrs; format: functional; summary of the method: as §2
[24] = tested on: Bifidobacterium bifidum; test: Antimicrobial activity against 90 mins hydrogen peroxide-stressed Bifidobacterium bifidum R0071 after 18 hrs; format: functional; summary of the method: as §4
[25] = tested on: Bifidobacterium bifidum; test: Antimicrobial activity against Bifidobacterium bifidum ATCC 15696; format: functional; summary of the method: as §3
[26] = tested on: Bifidobacterium longum; test: Antimicrobial activity against 90 mins hydrogen peroxide-stressed Bifidobacterium longum R0175 after 18 hrs; format: functional; summary of the method: as §4
[27] = tested on: Bifidobacterium longum; test: Antimicrobial activity against Bifidobacterium longum R0175; format: functional; summary of the method: as §3
[28] = tested on: Bifidobacterium breve; test: Antimicrobial activity against Bifidobacterium breve ATCC 15700; format: functional; summary of the method: as §3
[29] = tested on: Bifidobacterium longum; test: Antimicrobial activity against 60 min 1 M HCl-stressed Bifidobacterium longum ATCC 15707 after 18 hrs; format: functional; summary of the method: as §2
[30] = tested on: Bifidobacterium longum; test: Antimicrobial activity against 60 min 1 M HCl-stressed Bifidobacterium longum R0175 after 18 hrs; format: functional; summary of the method: as §2
[31] = tested on: Bifidobacterium longum; test: Antimicrobial activity against 90 mins oxgall-stressed Bifidobacterium longum P/N 601377 after 18 hrs; format: functional; summary of the method: as §1
[32] = tested on: Bifidobacterium animalis; test: Antimicrobial activity against 60 min 1 M HCl-stressed Bifidobacterium animalis ATCC 27536 after 18 hrs; format: functional; summary of the method: as §2
[33] = tested on: Bifidobacterium longum; test: Antimicrobial activity against 90 mins oxgall-stressed Bifidobacterium longum ATCC 15708 after 18 hrs; format: functional; summary of the method: as §1
[34] = tested on: Bifidobacterium longum; test: Antimicrobial activity against Bifidobacterium longum ATCC 15708; format: functional; summary of the method: as §3
[35] = tested on: Bifidobacterium thermophilum; test: Antimicrobial activity against 60 min 1 M HCl-stressed Bifidobacterium thermophilum ATCC 25866 after 18 hrs; format: functional; summary of the method: as §2
[36] = tested on: Bifidobacterium animalis; test: Antimicrobial activity against 90 mins hydrogen peroxide-stressed Bifidobacterium animalis ATCC 27536 after 18 hrs; format: functional; summary of the method: as §4
[37] = tested on: Bifidobacterium longum; test: Antimicrobial activity against Bifidobacterium longum P/N 601377; format: functional; summary of the method: as §3
[38] = tested on: Bifidobacterium bifidum; test: Antimicrobial activity against 60 min 1 M HCl-stressed Bifidobacterium bifidum BB12 after 18 hrs; format: functional; summary of the method: as §2
[39] = tested on: Bifidobacterium bifidum; test: Antimicrobial activity against Bifidobacterium bifidum BB12; format: functional; summary of the method: as §3
[40] = tested on: Bifidobacterium longum; test: Antimicrobial activity against Bifidobacterium longum ATCC 15707; format: functional; summary of the method: as §3
[41] = tested on: Bifidobacterium breve; test: Antimicrobial activity against 90 mins hydrogen peroxide-stressed Bifidobacterium breve R0070 after 18 hrs; format: functional; summary of the method: as §4
[42] = tested on: Bifidobacterium breve; test: Antimicrobial activity against Bifidobacterium breve R0070; format: functional; summary of the method: as §3
[43] = tested on: Bifidobacterium longum; test: Antimicrobial activity against 90 mins hydrogen peroxide-stressed Bifidobacterium longum ATCC 15708 after 18 hrs; format: functional; summary of the method: as §4
[44] = tested on: Bifidobacterium breve; test: Antimicrobial activity against 90 mins oxgall-stressed Bifidobacterium breve R0070 after 18 hrs; format: functional; summary of the method: as §1
[45] = Antimicrobial activity against 60 min 1 M HCl-stressed Bifidobacterium infantis ATCC 15697 after 18 hrs; format: functional, Bifidobacterium longum subsp. infantis; conditions: Bifidobacterium longum; summary of the method: as §2
[46] = tested on: Bifidobacterium bifidum; test: Antimicrobial activity against 90 mins oxgall-stressed Bifidobacterium bifidum ATCC 15696 after 18 hrs; format: functional; summary of the method: as §1
[47] = tested on: Bifidobacterium longum; test: Antimicrobial activity against 90 mins hydrogen peroxide-stressed Bifidobacterium longum P/N 601377 after 18 hrs; format: functional; summary of the method: as §4

Measured: MIC

CN(C)[C@@H]1C(O)=C(C(N)=O)C(=O)[C@@]2(O)C(O)=C3C(=O)c4c(O)cccc4[C@@](C)(O)[C@H]3C[C@@H]12.Cl [TETRACYCLINE HYDROCHLORIDE]
250 µg/mL: [11] | [18]
15.6 µg/mL: [9] | [19] | [26] | [37] | [39]
7.8 µg/mL: [7] | [14] | [41]
0.98 µg/mL: [10] | [13] | [30] | [38]
3.9 µg/mL: [20] | [22]
62.5 µg/mL: [2] | [16] | [24] | [27] | [29] | [31] | [32] | [36] | [40] | [42] | [44]
31.2 µg/mL: [3] | [6] | [12] | [21] | [23] | [25] | [28] | [34] | [43]
125 µg/mL: all other assays above

— ChEMBL document CHEMBL1142148, “Antibiotic susceptibility profile of bifidobacteria as affected by oxgall, acid, and hydrogen peroxide stress” (2007)
